From ChEMBL document CHEMBL4765342, “Substituted benzothiophene and benzofuran derivatives as a novel class of bone morphogenetic Protein-2 upregulators: Synthesis, anti-osteoporosis efficacies in ovariectomized rats and a zebrafish model, and ADME properties” (Eur J Med Chem, 2020)
Each block holds one compound with its values, some of them ahead of it. Active and inactive are the calls of the source. The calls are words filed in the database; no cut-off is given here.

Tests used:
[1] = molecular target: Runt-related transcription factor 2 (Mus musculus) (UniProt Q08775); experiment: Upregulation of Runx2 transcriptional activity in mouse MC3T3-E1 cells transfected with p6OSE2-luc at 100 uM incubated for 48 hrs by firefly luciferase reporter gene assay relative to control; type: cell-based; conditions: filed as activator
Chain of Runt-related transcription factor 2 (Mus musculus) (Q08775 whole entry): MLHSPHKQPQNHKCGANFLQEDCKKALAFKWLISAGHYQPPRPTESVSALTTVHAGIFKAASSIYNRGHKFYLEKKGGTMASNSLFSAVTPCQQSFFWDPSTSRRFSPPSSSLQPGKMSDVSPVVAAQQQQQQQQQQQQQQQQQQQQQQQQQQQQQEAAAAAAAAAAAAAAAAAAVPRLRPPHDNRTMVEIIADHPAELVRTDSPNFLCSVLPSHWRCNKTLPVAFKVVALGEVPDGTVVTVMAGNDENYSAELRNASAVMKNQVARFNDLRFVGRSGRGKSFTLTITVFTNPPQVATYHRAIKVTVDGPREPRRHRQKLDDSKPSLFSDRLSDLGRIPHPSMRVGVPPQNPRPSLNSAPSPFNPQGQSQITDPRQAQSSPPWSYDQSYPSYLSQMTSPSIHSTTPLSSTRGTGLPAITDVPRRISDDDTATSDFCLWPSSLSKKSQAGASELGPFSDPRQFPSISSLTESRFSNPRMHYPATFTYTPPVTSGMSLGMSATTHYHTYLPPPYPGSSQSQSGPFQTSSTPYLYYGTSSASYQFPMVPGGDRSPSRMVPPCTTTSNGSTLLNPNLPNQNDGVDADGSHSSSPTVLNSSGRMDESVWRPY
Procedure, shortened: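 MC3T3-E1 cells reverse-transfected in suspension with p6OSE2-luc (Runx2-responsive reporter), 100 ng DNA per well, 10^5 cells/ml in α-MEM with 10% FBS, 37 °C in CO2. After 24 h the medium was replaced with complete medium containing compound, with lovastatin as positive control. Firefly luciferase read after a further 48 h as relative luminescence units. Significance by Dunnett's test.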

Rattus norvegicus [2] = experiment: Antiosteoporotic activity in Sprague-Dawley rat model of OVX-induced bone loss assessed as increase in number of trabeculae at 30 mg/kg, ig administered for 3 months with 1 day break after 6 consecutive days administration; type: functional, organism-based
Procedure, shortened: (§1)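 Female SD rats given bilateral ovariectomy (sham: fat tissue removed instead), adapted 1 week beforehand; dosing began on postoperative day 10, n = 10 per group. Test drugs as 3 mg/mL suspension by gavage; raloxifene hydrochloride at 0.5 mg/mL. Controls got water. Tetracycline 30 mg/kg ip 16 and 3 days before euthanasia. Tibia stained sections give trabecular morphology and TBV%. BMD of L4-6 measured by densitometry under pentobarbital 45 mg/kg anaesthesia. Reported as mean ± SD.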

Rattus norvegicus [3] = experiment: Antiosteoporotic activity in Sprague-Dawley rat model of OVX-induced bone loss assessed as increase in thickness of trabeculae at 30 mg/kg, ig administered for 3 months with 1 day break after 6 consecutive days administration; type: functional, organism-based; procedure, shortened: as §1
Rattus norvegicus [4] = experiment: Antiosteoporotic activity in Sprague-Dawley rat model of OVX-induced bone loss assessed as narrowed gap between trabeculae at 30 mg/kg, ig administered for 3 months with 1 day break after 6 consecutive days administration; type: functional, organism-based; procedure, shortened: as §1
Rattus norvegicus [5] = experiment: Antiosteoporotic activity in Sprague-Dawley rat model of OVX-induced bone loss assessed as increase in trabecular bone volume at 30 mg/kg, ig administered for 3 months with 1 day break after 6 consecutive days administration; type: functional, organism-based; procedure, shortened: as §1
Rattus norvegicus [6] = experiment: Antiosteoporotic activity in Sprague-Dawley rat model of OVX-induced bone loss assessed as increase in trabecular bone mineral density at 30 mg/kg, ig administered for 3 months with 1 day break after 6 consecutive days administration; type: functional, organism-based; procedure, shortened: as §1
Danio rerio [7] = species on record: Danio rerio; experiment: (§2) Antiosteoporotic activity in Zebra fish model of dexamethasone-induced bone loss assessed as increase in bone mineralization at 1 to 25 uM 6hpf embryo treated for 72 hrs with dexamethasone followed by incubation with drug and measured after 6 days post-fertilization by alizarin dye based imaging analysis; type: functional, organism-based; conditions: dose 1-25 µM, time 3.0 day
Procedure, shortened: (§3)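 AB-line zebrafish embryos at 6 hpf held in dexamethasone solution for 72 h, then exposed to drug, and cultured to 6 dpf. Larvae stained with alizarin red, rehydrated, decolorised and photographed. Stained area and integrated optical density were summed over the left-flank branchial bones: cleithrum, compass, opercle and branchiostegal rays. Values expressed relative to untreated controls set at 1.00.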

Danio rerio [8] = species on record: Danio rerio; experiment: as §2, with “by measuring increase in integrated optical density” for “at 1 to 25 uM”; type: functional, organism-based; conditions: dose 1-25 µM, time 3.0 day; procedure, shortened: as §3
Danio rerio [9] = species on record: Danio rerio; experiment: Antiosteoporotic activity in Zebra fish model of dexamethasone-induced bone loss assessed as increase in BMP-2 expression at 1 uM incubated for 24 hrs in presence of dexamethasone by Western blot analysis; type: functional, organism-based
Procedure, shortened: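 Protein extracts were prepared from untreated, dexamethasone-treated and drug-treated (1 µM, 24 h) zebrafish, and BMP-2 protein was then assessed.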

[10] = Toxicity in BALB/c mouse assessed as muscle spasm at 50 to 100 mg/kg, ig administered for 14 days; type: organism-based; conditions: in vivo, po, 336 h, dose 50-100 mg/kg, time 14 day
Procedure, shortened: (§4)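 BALB/c mice, 10 per group, gavaged daily for 14 days at 50 or 100 mg/kg; blank control group included. Hair, behaviour and neurological signs (fremitus, convulsion, spasm, gait disturbance) were observed. At day 14, mice were weighed and given routine blood tests and serum biochemistry (ALT, AST, urea, creatinine; n = 10). Liver and kidney were examined on paraffin-embedded histology sections.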

[11] = Toxicity in BALB/c mouse assessed as convulsion at 50 to 100 mg/kg, ig administered for 14 days; type: organism-based; conditions: in vivo, po, 336 h, dose 50-100 mg/kg, time 14 day; procedure, shortened: as §4
[12] = Toxicity in BALB/c mouse assessed as fremitus at 50 to 100 mg/kg, ig administered for 14 days; type: organism-based; conditions: in vivo, po, 336 h, dose 50-100 mg/kg, time 14 day; procedure, shortened: as §4
[13] = Toxicity in BALB/c mouse assessed as effect on body weight at 50 to 100 mg/kg, ig administered for 14 days; type: organism-based; conditions: in vivo, po, 336 h, dose 50-100 mg/kg, time 14 day; procedure, shortened: as §4
[14] = Toxicity in BALB/c mouse assessed as effect on hair at 50 to 100 mg/kg, ig administered for 14 days; type: organism-based; conditions: in vivo, po, 336 h, dose 50-100 mg/kg, time 14 day; procedure, shortened: as §4
[15] = Solubility in PBS buffer at pH 7.4 assessed as precipitation of compound at 10000 nM; type: physicochemical; conditions: pH 7.4, 10 µM
[16] = Solubility in PBS buffer at pH 7.4 assessed as precipitation of compound at 5000 nM; type: physicochemical; conditions: pH 7.4, 5 µM
[17] = Solubility in PBS buffer at pH 7.4 assessed as precipitation of compound at 2500 nM; type: physicochemical; conditions: pH 7.4, 2.5 µM
[18] = Solubility in PBS buffer at pH 7.4 assessed as precipitation of compound at 625 nM; type: physicochemical; conditions: pH 7.4, 0.625 µM
[19] = Solubility in PBS buffer at pH 7.4 assessed as precipitation of compound at 312.5 nM; type: physicochemical; conditions: pH 7.4, 0.3125 µM
[20] = Solubility in PBS buffer at pH 7.4 assessed as precipitation of compound at 156.25 nM; type: physicochemical; conditions: pH 7.4, 0.15625 µM
[21] = Apparent permeability across apical to basolateral side in human Caco-2 cells at 10 uM incubated for 2 hrs LC-MS/MS analysis; type: ADME, cell-based; conditions: Caco-2
Procedure, shortened: (§5)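 Caco-2 monolayers, apical to basolateral direction. Plates preincubated 30 min at 37 °C, then exposed to 10 µM compound for 2 h at 37 °C without shaking. Donor and receiver samples were quenched, centrifuged and measured by LC/MS/MS, in duplicate. Papp calculated from receiver concentration, area and time. Monolayer integrity checked by TEER and by Lucifer yellow leakage (30 min, 37 °C, ex 485/em 530 nm).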

[22] = Permeability across apical to basolateral side in human Caco-2 cells assessed as transepithelial electrical resistance at 10 uM incubated for 2 hrs LC-MS/MS analysis; type: ADME, cell-based; conditions: caco-2, 2 h; procedure, shortened: as §5
[23] = Permeability across apical to basolateral side in human Caco-2 cells assessed as […] yellow leakage at 10 uM incubated for 2 hrs LC-MS/MS analysis; type: ADME, cell-based; conditions: caco-2, 2 h; procedure, shortened: as §5
[24] = Toxicity in BALB/c mouse assessed as gait disturbance at 50 to 100 mg/kg, ig administered for 14 days; type: organism-based; conditions: in vivo, po, 336 h, dose 50-100 mg/kg, time 14 day; procedure, shortened: as §4
[25] = Toxicity in BALB/c mouse assessed as effect on behavioral change at 50 to 100 mg/kg, ig administered for 14 days; type: organism-based; conditions: in vivo, po, 336 h, dose 50-100 mg/kg, time 14 day; procedure, shortened: as §4
[26] = Toxicity in BALB/c mouse assessed as hepatocyte nucleus mitosis at 50 to 100 mg/kg, ig administered for 14 days; type: organism-based; conditions: in vivo, po, 336 h, dose 50-100 mg/kg, time 14 day; procedure, shortened: as §4
[27] = Toxicity in BALB/c mouse assessed as effect on liver megakaryocyte at 50 to 100 mg/kg, ig administered for 14 days; type: organism-based; conditions: in vivo, po, 336 h, dose 50-100 mg/kg, time 14 day; procedure, shortened: as §4
[28] = Toxicity in BALB/c mouse assessed as inflammatory infiltration in liver at 50 to 100 mg/kg, ig administered for 14 days; type: organism-based; conditions: in vivo, po, 336 h, dose 50-100 mg/kg, time 14 day; procedure, shortened: as §4
[29] = Toxicity in BALB/c mouse assessed as hepatocyte necrotic foci at 50 to 100 mg/kg, ig administered for 14 days; type: organism-based; conditions: in vivo, po, 336 h, dose 50-100 mg/kg, time 14 day; procedure, shortened: as §4
[30] = Toxicity in BALB/c mouse assessed as necrosis in renal tubular epithelial cells at 50 to 100 mg/kg, ig administered for 14 days; type: organism-based; conditions: in vivo, po, 336 h, dose 50-100 mg/kg, time 14 day
Procedure, shortened: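 BALB/c mice, 10 per group: untreated blank group plus low (50 mg/kg) and high (100 mg/kg) dose groups, intragastric once daily for 14 days. Hair, behaviour and neurological signs monitored throughout. At day 14 mice were weighed and dissected. Kidney and liver tissue was fixed in 3 mm pieces, dehydrated through graded alcohol, cleared in xylene, embedded in paraffin, sectioned and examined histopathologically.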

[31] = Hepatotoxicity in BALB/c mouse assessed as effect on serum ALT level at 50 to 100 mg/kg, ig administered for 14 days; type: toxicity, organism-based; conditions: in vivo, po, 336 h, dose 50-100 mg/kg, time 14 day; procedure, shortened: as §4
[32] = Hepatotoxicity in BALB/c mouse assessed as effect on serum AST level at 50 to 100 mg/kg, ig administered for 14 days; type: toxicity, organism-based; conditions: in vivo, po, 336 h, dose 50-100 mg/kg, time 14 day; procedure, shortened: as §4
[33] = Renal toxicity in BALB/c mouse assessed as effect on serum urea level at 50 to 100 mg/kg, ig administered for 14 days; type: organism-based; conditions: in vivo, po, 336 h, dose 50-100 mg/kg, time 14 day; procedure, shortened: as §4
[34] = Renal toxicity in BALB/c mouse assessed as effect on serum creatinine level at 50 to 100 mg/kg, ig administered for 14 days; type: organism-based; conditions: in vivo, po, 336 h, dose 50-100 mg/kg, time 14 day; procedure, shortened: as §4

SMILES: COc1ccc2cc(C(=O)NCCN(C)C)oc2c1
Activity [1]: 267%
Activity (Rattus norvegicus [2]): Active
Activity (Rattus norvegicus [3]): Active
Activity (Rattus norvegicus [4]): Active
Activity (Rattus norvegicus [5]): Active
Activity (Rattus norvegicus [6]): Active
Activity (Danio rerio [7]): Active
Activity (Danio rerio [8]): Dose-dependent effect
Activity (Danio rerio [9]): Active

solubility [15]: Insoluble
solubility [16]: Insoluble
solubility [17]: Insoluble
solubility [18]: Soluble
solubility [19]: Soluble
solubility [20]: Soluble
Papp A→B at 2 h, 10 µM [21]: < 0.0247 nm/s
Activity [22]: 373 Ω·cm²
Activity [23]: 0.152%
SMILES: CCOC(=O)c1cc2ccc(OC)cc2o1
Activity [10]: Non-Toxic
Activity [11]: Non-Toxic
Activity [12]: Non-Toxic
Activity [13]: Non-Toxic
Activity [14]: Non-Toxic
Activity (Rattus norvegicus [2]): Active
Activity (Rattus norvegicus [3]): Active
Activity (Rattus norvegicus [4]): Active
Activity (Rattus norvegicus [5]): Active
Activity (Rattus norvegicus [6]): Active
Activity [24]: Non-Toxic
Activity [25]: Non-Toxic
Activity [26]: Toxic
Activity [27]: Toxic
Activity [28]: Toxic
Activity [29]: Toxic
Activity [30]: Toxic
Activity [31]: Non-Toxic
Activity [32]: Non-Toxic
Activity [33]: Non-Toxic
Activity [34]: Non-Toxic
